Results: ChEMBL document CHEMBL2203263, “Discovery of a 4-Azetidinyl-1-thiazoyl-cyclohexane CCR2 Antagonist as a Development Candidate” (ACS Med Chem Lett, 2012)

Tests used:
Cavia porcellus [1] = assay: Cardiotoxicity in anesthetized-Hartley guinea pig assessed as prolongation of corrected QT interval up to cumulative dose of 10 mg/kg, iv by electrocardiographic analysis; format: toxicity, organism-based; set-up: dose 10 mg/kg, route intravenous; conditions: in vivo
Method in brief: (§1)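 Anesthetized guinea pigs received cumulative i.v. doses of 0.1, 0.3, 1, 3 and 10 mg/kg, each as a 5 min infusion at 0, 20, 40, 60 and 80 min. QTc was recorded at each time point as percent change from each animal's baseline. Mean ± SEM, n = 3.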

Cavia porcellus [2] = assay: Cardiotoxicity in iv dosed anesthetized-Hartley guinea pig assessed as prolongation of corrected QT interval by electrocardiographic analysis; format: toxicity, organism-based; conditions: in vivo; method in brief: as §1
[3] = biological target: Voltage-gated inwardly rectifying potassium channel KCNH2 (Homo sapiens, UniProt Q12809); assay: Displacement of [3H]-astemizole from human ERG expressed in HEK293 cells after 1 hr by scintillation counting analysis; format: cell-based
hERG (KCNH2) = hERG (KCNH2) (Homo sapiens, UniProt Q12809); assay: Inhibition of human ERG expressed in HEK-293 cells assessed as K+-selective outward current at 3 uM at -80 mV holding potential after 5 mins by voltage patch-clamp method; format: cell-based, HEK293; conditions: HEK-293 cells expressing human ERG
hERG (KCNH2), sequence (Q12809 whole entry): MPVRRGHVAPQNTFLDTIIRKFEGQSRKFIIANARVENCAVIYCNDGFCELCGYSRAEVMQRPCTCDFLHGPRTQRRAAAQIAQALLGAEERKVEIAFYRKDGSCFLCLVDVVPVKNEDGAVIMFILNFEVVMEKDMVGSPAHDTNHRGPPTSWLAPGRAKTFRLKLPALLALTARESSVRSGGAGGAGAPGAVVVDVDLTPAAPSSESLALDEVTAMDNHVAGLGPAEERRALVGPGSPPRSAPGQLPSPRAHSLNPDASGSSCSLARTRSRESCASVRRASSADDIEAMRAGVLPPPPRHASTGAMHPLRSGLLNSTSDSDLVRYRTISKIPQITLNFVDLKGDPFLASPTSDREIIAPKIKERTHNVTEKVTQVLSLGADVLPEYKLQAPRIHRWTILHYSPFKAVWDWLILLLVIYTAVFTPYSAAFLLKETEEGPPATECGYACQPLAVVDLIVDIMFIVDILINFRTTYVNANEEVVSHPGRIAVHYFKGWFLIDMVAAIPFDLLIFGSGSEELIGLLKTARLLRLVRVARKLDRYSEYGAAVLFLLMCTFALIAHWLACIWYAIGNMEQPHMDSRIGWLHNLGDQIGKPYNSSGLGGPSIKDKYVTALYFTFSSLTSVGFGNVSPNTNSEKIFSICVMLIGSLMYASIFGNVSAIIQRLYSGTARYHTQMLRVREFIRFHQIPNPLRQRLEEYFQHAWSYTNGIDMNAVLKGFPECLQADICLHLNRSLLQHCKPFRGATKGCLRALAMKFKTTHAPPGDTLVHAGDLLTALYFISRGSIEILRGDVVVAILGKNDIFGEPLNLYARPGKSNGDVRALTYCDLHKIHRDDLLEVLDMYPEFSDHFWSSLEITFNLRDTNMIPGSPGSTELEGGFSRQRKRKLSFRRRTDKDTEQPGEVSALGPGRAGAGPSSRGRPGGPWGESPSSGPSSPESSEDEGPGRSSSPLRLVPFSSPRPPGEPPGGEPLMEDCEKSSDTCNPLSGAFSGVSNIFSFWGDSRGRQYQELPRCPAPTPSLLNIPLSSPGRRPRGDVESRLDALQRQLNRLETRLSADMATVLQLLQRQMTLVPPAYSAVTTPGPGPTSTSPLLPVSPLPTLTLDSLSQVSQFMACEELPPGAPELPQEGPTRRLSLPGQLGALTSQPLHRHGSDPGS

Voltage-gated inwardly rectifying potassium channel KCNH2, sequence (Q12809 whole entry): as above

Cc1ccc([C@]2(O)CC[C@H](N3CC(NC(=O)CNC(=O)c4cccc(C(F)(F)F)c4)C3)CC2)cn1
Activity (Cavia porcellus [1]): 13%
Activity (Cavia porcellus [2]): Dose-dependent effect

Cc1cnc([C@]2(O)CC[C@H](N3CC(NC(=O)CNC(=O)c4cccc(C(F)(F)F)c4)C3)CC2)s1
Activity (Cavia porcellus [1]): 15%

COc1ccc([C@]2(O)CC[C@H](N3CC(NC(=O)CNC(=O)c4cccc(C(F)(F)F)c4)C3)CC2)nc1
IC50 [3]: 25 µM
inhibition at 5 min, 3 µM (hERG (KCNH2)): 30%

CSc1ncc([C@]2(O)CC[C@H](N3CC(NC(=O)CNC(=O)c4cccc(C(F)(F)F)c4)C3)CC2)s1
IC50 [3]: 6 µM
inhibition at 5 min, 3 µM (hERG (KCNH2)): 77%
